Bioassay records (PubChem BioAssay)
CSC inhib: cancer stem cell inhibition; cancer stem cell-like cells viability, luminescence; inhibition, % at 7.5 µM; 1.1% of 300,000 active; AID 2717; in the data active means inhibition above about 75%; tested in HMLE shEcad cells
NR3A LBD binder: modulates the human NR3A ligand-binding domain. NR3A LBD differential scanning fluorimetry, Tm shift; 0% = protein alone, 100% = glycine-bound protein. Tm shift relative to glycine control, % at 25 µM. 2.5% of 340,000 active. AID 1259313;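 active means melting temperature shift of at least 10% of the positive control shift, at one fixed dose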
CHOP inhibitor: inhibitors of CHOP induction in ER stress response | CHO-K1 CHOP-promoter luciferase, tunicamycin-induced, 15-18 h | inhibition, % at 10 µM | 3.8% of 220,000 active | AID 2732;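 active means compounds that reduced the stress-induced luciferase reporter signal by more than about 70% of percent inhibition, limit read from the data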;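 further: 0% = tunicamycin plus vehicle and 100% = wells without tunicamycin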
Beta cell apopt: beta cell apoptosis inhibition | INS-1E cytokine-induced death, ATP luminescence, 48 h; percent of positive-control rescue, neutral wells zero | protection from apoptosis, % (test concentration not listed) | 0.8% of 300,000 active;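 active means Every replicate reaches about 75%, or at least half do and their mean reaches it too, limit read from the data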;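 further: 0% = cytokine-treated negative control wells and 100% = positive control rescue; higher means more ATP so stronger rescue from cytokine killing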
PREPL inh: inhibits the human prolyl oligopeptidase-like enzyme | recombinant PREPL, fluorescence polarization activity-based probe | inhibition, % at 5.96 µM | 0.68% of 320,000 active; in the data active means inhibition above about 43%;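 further: 0% = enzyme with DMSO and 100% = wells lacking enzyme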
Target sequence (Q4J6C6 whole entry, looked up): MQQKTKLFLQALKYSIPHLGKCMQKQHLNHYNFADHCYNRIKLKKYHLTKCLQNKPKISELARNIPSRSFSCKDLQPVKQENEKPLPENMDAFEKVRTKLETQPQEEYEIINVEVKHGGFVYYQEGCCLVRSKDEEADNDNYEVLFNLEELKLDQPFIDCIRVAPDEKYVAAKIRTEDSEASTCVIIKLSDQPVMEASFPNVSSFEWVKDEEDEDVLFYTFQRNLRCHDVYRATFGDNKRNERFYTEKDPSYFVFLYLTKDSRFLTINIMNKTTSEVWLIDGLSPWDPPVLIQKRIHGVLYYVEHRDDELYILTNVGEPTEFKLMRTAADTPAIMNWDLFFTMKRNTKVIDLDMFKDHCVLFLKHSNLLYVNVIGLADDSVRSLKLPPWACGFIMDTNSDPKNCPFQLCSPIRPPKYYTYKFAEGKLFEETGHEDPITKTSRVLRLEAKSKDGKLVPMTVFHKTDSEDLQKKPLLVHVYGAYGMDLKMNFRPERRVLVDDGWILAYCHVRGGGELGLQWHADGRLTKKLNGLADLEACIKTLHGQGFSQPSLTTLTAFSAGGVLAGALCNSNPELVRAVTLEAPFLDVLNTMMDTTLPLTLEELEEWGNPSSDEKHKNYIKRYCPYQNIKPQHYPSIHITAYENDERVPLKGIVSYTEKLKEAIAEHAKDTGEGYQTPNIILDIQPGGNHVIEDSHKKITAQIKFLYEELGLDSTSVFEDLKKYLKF
T cruzi inh: blocks replication of Trypanosoma cruzi. inhibition, % (concentration not given with the values). 1.4% of 300,000 active. AID 1885. T. cruzi beta-gal in NIH3T3, luminescence, 90 h;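 active means mean inhibition across valid replicates above about 55%, limit read from the data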;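 further: signal also drops with host cell toxicity which is not excluded here; 0% = plate median of DMSO wells and 100% = zero luminescence signal; higher percent means less beta-gal luminescence so fewer parasites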
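System: mouse NIH/3T3 fibroblasts infected with β-gal-expressing T. cruzi Tulahuen C4 / Input: NIH/3T3 cells, 5,000 per well / Buffer or medium: Low-serum DMEM with 2% FBS / Probe or stimulus: 5000 reporter trypomastigotes per well / Schedule: ≥90 h infection period, 3 h prior cell attachment / Measured by: GalScreen luminescence, 60 min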
Numbers without * were called inactive. The list is not random: actives were taken first. Their share in the collection is about 6.7%.

Screening O=C(/C=C/c1ccccc1Cl)Nc1ccncc1 returned CSC inhib 5.6, NR3A LBD binder 6.6, CHOP inhibitor -6.9, Beta cell apopt 8.0, PREPL inh 9.1 and T cruzi inh -34.8.
`COc1ccc(NC(=O)CN(C)C(=O)/C=C/c2ccc(S(=O)(=O)N3CCCCCC3)cc2)cc1` gave CSC inhib 14.3, NR3A LBD binder -0.6, Beta cell apopt 75.1*, PREPL inh 11.6 and T cruzi inh 5.4.
Screening CC(=O)Oc1ccc(Cl)cc1CN(C(C)=O)C1CCCCC1 returned NR3A LBD binder 1.2.
Screening CCCCC(=O)NS(=O)(=O)c1ccc(N=NN(CC)CC)cc1 returned CSC inhib -14.3, NR3A LBD binder 0.4, CHOP inhibitor -8.0, Beta cell apopt -5.5, PREPL inh -7.6 and T cruzi inh 1.3.
Screening Cc1ccccc1Cn1ccc(=NCc2ccccc2)cc1 returned CSC inhib -0.2, NR3A LBD binder -2.9, CHOP inhibitor 4.0, Beta cell apopt 102.6*, PREPL inh 17.4 and T cruzi inh 31.0.
Screening Cc1nn(C)cc1CN1CCCC(C(=O)c2ccc(-c3ccccc3)cc2)C1 (stereo unspecified) returned CSC inhib 17.4, NR3A LBD binder -1.5, CHOP inhibitor 2.9, Beta cell apopt 9.7, PREPL inh -18.8 and T cruzi inh 62.1*.
For COc1cccc(-c2sc3ccc(OC)cc3c2-c2cc(F)cc(OC)c2)c1 the results were CSC inhib 25.5, NR3A LBD binder 2.4, Beta cell apopt -4.4 and PREPL inh 8.9.
For Nc1nonc1-n1nnc(C(=O)N/N=C/c2ccccc2Cl)c1COc1ccc(F)cc1 the results were CSC inhib -2.8, NR3A LBD binder 22.8*, CHOP inhibitor 34.8, Beta cell apopt -7.8, PREPL inh -30.9 and T cruzi inh 13.1.
Screening CCOc1ccc(Cl)cc1/C=N/O returned CSC inhib -1.9, NR3A LBD binder 4.2, CHOP inhibitor 29.9, Beta cell apopt 0.3, PREPL inh 9.0 and T cruzi inh -5.3.
CC1CCN(c2nc(-c3cccnc3)nc3scc(-c4ccccc4)c23)CC1 was read as CSC inhib 94.7*, NR3A LBD binder 0.6, CHOP inhibitor -1.0, Beta cell apopt 9.1, PREPL inh 4.6 and T cruzi inh 30.5.
Screening COc1ccc(NS(=O)(=O)c2cc(NC(=O)[C@@H](NC(=O)c3ccccc3)C(C)C)ccc2C)cc1 returned CSC inhib 54.7, NR3A LBD binder 13.1*, CHOP inhibitor 2.4, Beta cell apopt -3.3, PREPL inh 4.5 and T cruzi inh -7.8.
For CCC1Oc2ccc(C)cc2N(CC(=O)N(Cc2ccncc2)Cc2ccco2)C1=O (stereo unspecified) the results were CSC inhib 1.2, NR3A LBD binder -1.7, CHOP inhibitor 10.4, Beta cell apopt 2.2, PREPL inh 7.0 and T cruzi inh 19.1.
`CN(C)N1C(N)=C(C#N)C(c2cccc3ccccc23)C2=C1CC(c1ccccc1)CC2=O` (stereo unspecified) gave CSC inhib 80.1*, NR3A LBD binder -5.5, CHOP inhibitor 46.3, Beta cell apopt -0.7, PREPL inh 8.0 and T cruzi inh 0.9.
`O=C(NCc1ccccc1)c1ccc(C(=O)NCc2ccccc2)cc1` gave NR3A LBD binder -1.4.
`Cc1cccc(S(=O)(=O)Nc2cccc3c2C(=O)c2ccccc2-3)c1` gave CSC inhib 28.7, NR3A LBD binder -17.3, CHOP inhibitor 40.6, Beta cell apopt -5.3, PREPL inh 13.7 and T cruzi inh -2.5.
`OCC[C@H]1C[C@@H](O)[C@H](O)[C@]2(Cc3ccccc3CCO2)O1` gave CSC inhib 2.4, NR3A LBD binder -0.3, Beta cell apopt 1.0 and PREPL inh -1.1.
`CC(C)(C)CC(C)(C)c1ccc(O)c(Cc2ccc(Cl)cc2Cl)c1` gave NR3A LBD binder 11.5*.
Screening Cc1ccc(N(CC(=O)NC(C)(C)C)C(=O)CNC(=O)c2cccs2)cc1C returned CSC inhib -12.2, NR3A LBD binder -0.5, CHOP inhibitor 44.5, Beta cell apopt 0.0, PREPL inh 2.0 and T cruzi inh 23.1.
CCCCC[n+]1cccc2c3ccccc3ccc21 was read as CSC inhib 12.9, NR3A LBD binder 0.5, CHOP inhibitor 0.1, Beta cell apopt 110.2*, PREPL inh 8.1 and T cruzi inh 73.2*.
CC1(C#CC[N+]2(C)CCCCC2)CCC2C(O1)c1ccccc1OC2(C)C (stereo unspecified) was read as CSC inhib 3.4, NR3A LBD binder -0.9, CHOP inhibitor 3.4, Beta cell apopt -12.1, PREPL inh 15.3 and T cruzi inh 6.8.
`COC(=O)Cc1c(C)c2ccc(OC3CCCCC3=O)c(C)c2oc1=O` (stereo unspecified) gave CSC inhib -6.2, NR3A LBD binder -0.1, Beta cell apopt 24.5, PREPL inh -5.0 and T cruzi inh 2.7.
Screening COc1cc(/C=N/Nc2ccc(F)cc2F)cc(OC)c1O returned CSC inhib 95.1*, NR3A LBD binder -1.7, CHOP inhibitor -167.5, Beta cell apopt -7.3, PREPL inh 18.2 and T cruzi inh 15.3.
CC(C)(C)c1nnc(NS(=O)(=O)c2cc(Cl)ccc2Cl)s1 was read as CSC inhib 11.0, NR3A LBD binder 1.8, PREPL inh -5.1 and T cruzi inh -5.0.
